ChEMBL document CHEMBL2375313, “Synthesis, in vitro antitumor evaluation and DNA-binding study of novel tetrahydroquinolines and some derived tricyclic and tetracyclic ring systems” (Eur J Med Chem, 2013)

Legend:
Type in all cases: functional
[1] = test system: A498; assay: Cytotoxicity against human A498 cells assessed as growth inhibition at 10 uM after 48 hrs by sulphorhodamine B assay; conditions: A498, 48 h, read-out: GI
Outline: (§1)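 NCI-60 one-dose screen per the NCI Drug Evaluation Branch protocol. Cells given a single 10 µM concentration with 48 h continuous exposure. Growth estimated by sulphorhodamine B protein assay. Result expressed as percentage growth inhibition relative to untreated growth.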

[2] = test system: SF-295; assay: Cytotoxicity against human SF295 cells assessed as growth inhibition at 10 uM after 48 hrs by sulphorhodamine B assay; conditions: SF-295, 48 h, read-out: GI; outline: as §1
[3] = test system: HT-29; assay: Cytotoxicity against human HT-29 cells assessed as growth inhibition at 10 uM after 48 hrs by sulphorhodamine B assay; conditions: HT-29, 48 h, read-out: GI; outline: as §1
[4] = test system: PC-3; assay: Cytotoxicity against human PC3 cells assessed as growth inhibition at 10 uM after 48 hrs by sulphorhodamine B assay; conditions: PC-3, 48 h, read-out: GI; outline: as §1
[5] = test system: SNB-19; assay: Cytotoxicity against human SNB19 cells assessed as growth inhibition at 10 uM after 48 hrs by sulphorhodamine B assay; conditions: SNB-19, 48 h, read-out: GI; outline: as §1
[6] = test system: M14; assay: Cytotoxicity against human M14 cells assessed as growth inhibition at 10 uM after 48 hrs by sulphorhodamine B assay; conditions: M14, 48 h, read-out: GI; outline: as §1
[7] = test system: HOP-92; assay: Cytotoxicity against human HOP92 cells assessed as growth inhibition at 10 uM after 48 hrs by sulphorhodamine B assay; conditions: HOP-92, 48 h, read-out: GI; outline: as §1
[8] = test system: K562; assay: Cytotoxicity against human K562 cells assessed as growth inhibition at 10 uM after 48 hrs by sulphorhodamine B assay; conditions: K562, 48 h, read-out: GI; outline: as §1
[9] = test system: MDA-MB-435; assay: Cytotoxicity against human MDA-MB-435 cells assessed as growth inhibition at 10 uM after 48 hrs by sulphorhodamine B assay; conditions: MDA-MB-435, 48 h, read-out: GI; outline: as §1
[10] = test system: UACC-62; assay: Cytotoxicity against human UACC62 cells assessed as growth inhibition at 10 uM after 48 hrs by sulphorhodamine B assay; conditions: UACC-62, 48 h, read-out: GI; outline: as §1
[11] = test system: MDA-MB-468; assay: Cytotoxicity against human MDA-MB-468 cells assessed as growth inhibition at 10 uM after 48 hrs by sulphorhodamine B assay; conditions: MDA-MB-468, 48 h, read-out: GI; outline: as §1
[12] = test system: SK-MEL-5; assay: Cytotoxicity against human SK-MEL-5 cells assessed as growth inhibition at 10 uM after 48 hrs by sulphorhodamine B assay; conditions: SK-MEL-5, 48 h, read-out: GI; outline: as §1
[13] = test system: HCT-116; assay: Cytotoxicity against human HCT116 cells assessed as growth inhibition at 10 uM after 48 hrs by sulphorhodamine B assay; conditions: HCT-116, 48 h, read-out: GI; outline: as §1
[14] = test system: A549; assay: Cytotoxicity against human A549 cells assessed as growth inhibition at 10 uM after 48 hrs by sulphorhodamine B assay; conditions: A549, 48 h, read-out: GI; outline: as §1
[15] = test system: SR; assay: Cytotoxicity against human SR cells assessed as growth inhibition at 10 uM after 48 hrs by sulphorhodamine B assay; conditions: read-out: GI; outline: as §1
[16] = test system: HCT-15; assay: Cytotoxicity against human HCT15 cells assessed as growth inhibition at 10 uM after 48 hrs by sulphorhodamine B assay; conditions: HCT-15, 48 h, read-out: GI; outline: as §1
[17] = test system: OVCAR-4; assay: Cytotoxicity against human OVCAR4 cells assessed as growth inhibition at 10 uM after 48 hrs by sulphorhodamine B assay; conditions: OVCAR-4, 48 h, read-out: GI; outline: as §1
[18] = test system: RPMI-8226; assay: Cytotoxicity against human RPMI8226 cells assessed as growth inhibition at 10 uM after 48 hrs by sulphorhodamine B assay; conditions: RPMI-8226, 48 h, read-out: GI; outline: as §1
[19] = test system: NCI-H23; assay: Cytotoxicity against human NCI-H23 cells assessed as growth inhibition at 10 uM after 48 hrs by sulphorhodamine B assay; conditions: NCI-H23, 48 h, read-out: GI; outline: as §1
[20] = test system: HL-60(TB); assay: Cytotoxicity against human HL-60(TB) cells assessed as growth inhibition at 10 uM after 48 hrs by sulphorhodamine B assay; conditions: HL-60, 48 h, read-out: GI
Outline: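 NCI-60 one-dose primary screen run to the Drug Evaluation Branch protocol. Cells are exposed to a single 10 µM concentration for 48 h continuously, and growth is read by SRB protein assay. Data are reported as percent growth of treated cells, expressed as % growth inhibition.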

[21] = test system: LOX IMVI; assay: Cytotoxicity against human LOXIMVI cells assessed as growth inhibition at 10 uM after 48 hrs by sulphorhodamine B assay; conditions: read-out: GI; outline: as §1
[22] = test system: RXF 393; assay: Cytotoxicity against human RXF393 cells assessed as growth inhibition at 10 uM after 48 hrs by sulphorhodamine B assay; conditions: RXF 393, 48 h, read-out: GI; outline: as §1
[23] = test system: Hs-578T; assay: Cytotoxicity against human Hs578T cells assessed as growth inhibition at 10 uM after 48 hrs by sulphorhodamine B assay; conditions: read-out: GI; outline: as §1
[24] = test system: MOLT-4; assay: Cytotoxicity against human MOLT4 cells assessed as growth inhibition at 10 uM after 48 hrs by sulphorhodamine B assay; conditions: MOLT-4, 48 h, read-out: GI; outline: as §1
[25] = test system: ACHN; assay: Cytotoxicity against human ACHN cells assessed as growth inhibition at 10 uM after 48 hrs by sulphorhodamine B assay; conditions: read-out: GI; outline: as §1
[26] = test system: SK-OV-3; assay: Cytotoxicity against human SKOV3 cells assessed as growth inhibition at 10 uM after 48 hrs by sulphorhodamine B assay; conditions: SK-OV-3, 48 h, read-out: GI; outline: as §1
[27] = test system: SNB-75; assay: Cytotoxicity against human SNB75 cells assessed as growth inhibition at 10 uM after 48 hrs by sulphorhodamine B assay; conditions: SNB-75, 48 h, read-out: GI; outline: as §1
[28] = test system: OVCAR-5; assay: Cytotoxicity against human OVCAR5 cells assessed as growth inhibition at 10 uM after 48 hrs by sulphorhodamine B assay; conditions: OVCAR-5, 48 h, read-out: GI; outline: as §1
[29] = test system: CCRF-CEM; assay: Cytotoxicity against human CCRF-CEM cells assessed as growth inhibition at 10 uM after 48 hrs by sulphorhodamine B assay; conditions: read-out: GI; outline: as §1
[30] = test system: IGROV-1; assay: Cytotoxicity against human IGROV1 cells assessed as growth inhibition at 10 uM after 48 hrs by sulphorhodamine B assay; conditions: IGROV-1, 48 h, read-out: GI; outline: as §1
[31] = test system: U-251; assay: Cytotoxicity against human U251 cells assessed as growth inhibition at 10 uM after 48 hrs by sulphorhodamine B assay; conditions: U-251, 48 h, read-out: GI; outline: as §1
[32] = test system: NCI/ADR-RES; assay: Cytotoxicity against human NCI/ADR-RES cells assessed as growth inhibition at 10 uM after 48 hrs by sulphorhodamine B assay; conditions: read-out: GI; outline: as §1
[33] = test system: CAKI-1; assay: Cytotoxicity against human Caki1 cells assessed as growth inhibition at 10 uM after 48 hrs by sulphorhodamine B assay; conditions: CAKI-1, 48 h, read-out: GI; outline: as §1
[34] = test system: MCF7; assay: Cytotoxicity against human MCF7 cells assessed as growth inhibition at 10 uM after 48 hrs by sulphorhodamine B assay; conditions: MCF7, 48 h, read-out: GI; outline: as §1
[35] = test system: UO-31; assay: Cytotoxicity against human UO31 cells assessed as growth inhibition at 10 uM after 48 hrs by sulphorhodamine B assay; conditions: UO-31, 48 h, read-out: GI; outline: as §1
[36] = test system: NCI-H522; assay: Cytotoxicity against human NCI-H522 cells assessed as growth inhibition at 10 uM after 48 hrs by sulphorhodamine B assay; conditions: NCI-H522, 48 h, read-out: GI; outline: as §1
[37] = test system: DU-145; assay: Cytotoxicity against human DU145 cells assessed as growth inhibition at 10 uM after 48 hrs by sulphorhodamine B assay; conditions: DU-145, 48 h, read-out: GI; outline: as §1
[38] = test system: SF-268; assay: Cytotoxicity against human SF268 cells assessed as growth inhibition at 10 uM after 48 hrs by sulphorhodamine B assay; conditions: SF-268, 48 h, read-out: GI; outline: as §1
[39] = Cytotoxicity against human EKVX cells assessed as growth inhibition at 10 uM after 48 hrs by sulphorhodamine B assay; conditions: read-out: GI; outline: as §1
[40] = test system: SK-MEL-2; assay: Cytotoxicity against human SK-MEL-2 cells assessed as growth inhibition at 10 uM after 48 hrs by sulphorhodamine B assay; conditions: SK-MEL-2, 48 h, read-out: GI; outline: as §1
[41] = test system: T47D; assay: Cytotoxicity against human T47D cells assessed as growth inhibition at 10 uM after 48 hrs by sulphorhodamine B assay; conditions: read-out: GI; outline: as §1

SMILES: COc1ccc(-c2c3c(nc4ncn5ncnc5c24)C(C)CCC3)cc1 (stereo unspecified)
- inhibition of growth at 10 µM [1]: 13.5%
- inhibition of growth at 10 µM [2]: < 10%
- inhibition of growth at 10 µM [3]: < 10%
- inhibition of growth at 10 µM [4]: 13%
- inhibition of growth at 10 µM [5]: < 10%
- inhibition of growth at 10 µM [6]: < 10%
- inhibition of growth at 10 µM [7]: < 10%
- inhibition of growth at 10 µM [8]: < 10%
- inhibition of growth at 10 µM [9]: < 10%
- inhibition of growth at 10 µM [10]: 18.3%
- inhibition of growth at 10 µM [11]: < 10%
- inhibition of growth at 10 µM [12]: < 10%
- inhibition of growth at 10 µM [13]: < 10%
- inhibition of growth at 10 µM [14]: < 10%
- inhibition of growth at 10 µM [15]: 17.8%
- inhibition of growth at 10 µM [16]: < 10%
- inhibition of growth at 10 µM [17]: < 10%
- inhibition of growth at 10 µM [18]: 31%
- inhibition of growth at 10 µM [19]: < 10%
- inhibition of growth at 10 µM [20]: < 10%
- inhibition of growth at 10 µM [21]: 15%
- inhibition of growth at 10 µM [22]: < 10%
- inhibition of growth at 10 µM [23]: < 10%
- inhibition of growth at 10 µM [24]: 19%
- inhibition of growth at 10 µM [25]: < 10%
- inhibition of growth at 10 µM [26]: < 10%
- inhibition of growth at 10 µM [27]: < 10%
- inhibition of growth at 10 µM [28]: < 10%
- inhibition of growth at 10 µM [29]: < 10%
- inhibition of growth at 10 µM [30]: 10.6%
- inhibition of growth at 10 µM [31]: < 10%
- inhibition of growth at 10 µM [32]: < 10%
- inhibition of growth at 10 µM [33]: < 10%
- inhibition of growth at 10 µM [34]: < 10%
- inhibition of growth at 10 µM [35]: < 10%
- inhibition of growth at 10 µM [36]: < 10%
- inhibition of growth at 10 µM [37]: < 10%
- inhibition of growth at 10 µM [38]: < 10%
- inhibition of growth at 10 µM [39]: < 10%
- inhibition of growth at 10 µM [40]: < 10%
- inhibition of growth at 10 µM [41]: < 10%

SMILES: COc1ccc(-c2c3c(nc4ncn(N)c(=N)c24)C(C)CCC3)cc1 (stereo unspecified)
- inhibition of growth at 10 µM [1]: < 10%
- inhibition of growth at 10 µM [2]: < 10%
- inhibition of growth at 10 µM [3]: < 10%
- inhibition of growth at 10 µM [4]: < 10%
- inhibition of growth at 10 µM [5]: < 10%
- inhibition of growth at 10 µM [6]: < 10%
- inhibition of growth at 10 µM [8]: < 10%
- inhibition of growth at 10 µM [9]: 19%
- inhibition of growth at 10 µM [10]: 24%
- inhibition of growth at 10 µM [11]: < 10%
- inhibition of growth at 10 µM [12]: < 10%
- inhibition of growth at 10 µM [13]: 22.3%
- inhibition of growth at 10 µM [14]: < 10%
- inhibition of growth at 10 µM [15]: < 10%
- inhibition of growth at 10 µM [16]: 25%
- inhibition of growth at 10 µM [17]: 20%
- inhibition of growth at 10 µM [18]: < 10%
- inhibition of growth at 10 µM [19]: 14.4%
- inhibition of growth at 10 µM [20]: < 10%
- inhibition of growth at 10 µM [21]: < 10%
- inhibition of growth at 10 µM [22]: < 10%
- inhibition of growth at 10 µM [23]: < 10%
- inhibition of growth at 10 µM [24]: < 10%
- inhibition of growth at 10 µM [25]: 14.5%
- inhibition of growth at 10 µM [26]: < 10%
- inhibition of growth at 10 µM [27]: 14.3%
- inhibition of growth at 10 µM [28]: < 10%
- inhibition of growth at 10 µM [29]: < 10%
- inhibition of growth at 10 µM [30]: < 10%
- inhibition of growth at 10 µM [31]: 16.7%
- inhibition of growth at 10 µM [32]: < 10%
- inhibition of growth at 10 µM [33]: 10%
- inhibition of growth at 10 µM [34]: < 10%
- inhibition of growth at 10 µM [35]: < 10%
- inhibition of growth at 10 µM [36]: 26%
- inhibition of growth at 10 µM [37]: < 10%
- inhibition of growth at 10 µM [38]: < 10%
- inhibition of growth at 10 µM [39]: 21.5%
- inhibition of growth at 10 µM [40]: 11%
- inhibition of growth at 10 µM [41]: 18.1%
